Experimental data from paper PMC10422018 (Molecular Therapy, 2023).

Assays:
3T3-L1 adipocytes [1] = assay: Glycerol release from 3T3-L1 adipocytes treated with C26 CM; format: cell-based, mouse; conditions: 24 h
[2] = Stability of the peptides in solution; format: physicochemical; conditions: peptide in solution
3T3-L1 adipocytes [3] = assay: LPS-induced glycerol release from 3T3-L1 adipocytes; format: cell-based, mouse; conditions: 0.5 µM or 5 µM, 1µg/ml LPS, 24 h
Method in brief: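 3T3-L1 preadipocytes were differentiated with 1 μg/mL insulin, 0.25 μM dexamethasone and 0.5 mM IBMX, then used 8–12 days post-differentiation. Glycerol was measured with a glycerol kit, either directly in culture medium or in Krebs-Ringer buffer (3% BSA, 5 mM glucose) collected over 2 h after a 1 h preincubation. Experiments were repeated at least 2–3 times, each with n ≥3 technical replicates.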

NC(=O)c1ncn([C@@H]2O[C@H](COP(=O)(O)O)[C@@H](O)[C@H]2O)c1N [AICAR, 5-aminoimidazole-4-carboxamide ribonucleotide]
C26 CM-induced glycerol release (3T3-L1 adipocytes [1]; indicated concentrations of AICAR): reduced C26 CM-induced glycerol release at higher doses

C#CC[C@H](NC(=O)[C@H](CCCCN)NC(=O)[C@H](CCCCN)NC(=O)[C@H](Cc1c[nH]c2ccccc12)NC(=O)[C@H](CCCCN)NC(=O)[C@H](CCSC)NC(=O)[C@H](CCCNC(=N)N)NC(=O)[C@H](CCCNC(=N)N)NC(=O)[C@H](CC(N)=O)NC(=O)[C@H](CCC(N)=O)NC(=O)[C@H](Cc1ccccc1)NC(=O)[C@H](Cc1c[nH]c2ccccc12)NC(=O)[C@@H](NC(=O)[C@H](CCCCN)NC(=O)[C@@H](NC(=O)[C@H](CCC(N)=O)NC(=O)[C@@H](N)CCCNC(=N)N)[C@@H](C)CC)[C@@H](C)CC)C(=O)N[C@@H](CC(N)=O)C(=O)N[C@@H](Cc1c[nH]cn1)C(=O)N[C@H](C(=O)N[C@@H](CCSC)C(=O)N[C@@H](CC(C)C)C(=O)N[C@@H](CC(N)=O)C(=O)N[C@@H](Cc1c[nH]cn1)C(=O)N[C@@H](CC(C)C)C(=O)N[C@@H](Cc1ccc(O)cc1)C(=O)N[C@@H](C)C(=O)N[C@@H](CC(C)C)C(=O)N[C@@H](CO)C(=O)N[C@H](C(=O)N[C@@H](CCCCN)C(=O)N[C@@H](CC(=O)O)C(=O)NCC(=O)N[C@H](C(N)=O)C(C)C)[C@@H](C)CC)C(C)C [Pen-X-ACIP]
Degradation products in mass spectrometry [2]: No degradation products were detected

MK8722
LPS-induced glycerol release (3T3-L1 adipocytes [3]): inhibited
C26 CM-induced lipolysis (glycerol release) (3T3-L1 adipocytes [1]; 0.5 µM or 5 µM): reduced C26 CM-induced lipolysis dose dependently
